# Key:
# P388 [1] = test: In vivo activity against P388 Lymphocytic Leukemia in CD2F1 mice at the dose of 50 mg/kg, activity expressed as KE; format: functional, Mus musculus
# P388 [2] = test: In vivo activity against P388 Lymphocytic Leukemia in CD2F1 mice at the dose of 100 mg/kg, activity expressed as TDS; format: functional, Mus musculus
# In short: (§1)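 CD2F1 mice were inoculated with ascitic fluid holding ca. 10^6 P388 cells. Drug was given daily from 24 h after inoculation, from solutions or suspensions made fresh each day, some as a saline suspension. TDS is survivors/initial animals on day 5. BWD is body weight on day 5 minus day 1. %T/C compares median survival of treated and control mice.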
# P388 [3] = test: In vivo activity against P388 Lymphocytic Leukemia in CD2F1 mice at the dose of 25 mg/kg, activity expressed as KE; format: functional, Mus musculus
# P388 [4] = test: In vivo activity against P388 Lymphocytic Leukemia in CD2F1 mice at the dose of 12.5 mg/kg, activity expressed as body weight difference; format: functional, Mus musculus; in short: as §1
# P388 [5] = test: In vivo activity against P388 Lymphocytic Leukemia in CD2F1 mice at the dose of 12.5 mg/kg, activity expressed as % T/C; format: functional, Mus musculus; in short: as §1
# P388 [6] = test: In vivo activity against P388 Lymphocytic Leukemia in CD2F1 mice at the dose of 50 mg/kg, activity expressed as body weight difference; format: functional, Mus musculus; in short: as §1
# P388 [7] = test: In vivo activity against P388 Lymphocytic Leukemia in CD2F1 mice at the dose of 12.5 mg/kg, activity expressed as KE; format: functional, Mus musculus
# P388 [8] = test: In vivo activity against P388 Lymphocytic Leukemia in CD2F1 mice at the dose of 12.5 mg/kg, activity expressed as TDS; 6/6; format: functional, Mus musculus; in short: as §1
# P388 [9] = test: In vivo activity against P388 Lymphocytic Leukemia in CD2F1 mice at the dose of 100 mg/kg, activity expressed as % T/C; format: functional, Mus musculus; in short: as §1
# P388 [10] = test: In vivo activity against P388 Lymphocytic Leukemia in CD2F1 mice at the dose of 50 mg/kg, activity expressed as % T/C; format: functional, Mus musculus; in short: as §1
# P388 [11] = test: In vivo activity against P388 Lymphocytic Leukemia in CD2F1 mice at the dose of 50 mg/kg, activity expressed as TDS; 6/6; format: functional, Mus musculus; in short: as §1
# P388 [12] = test: In vivo activity against P388 Lymphocytic Leukemia in CD2F1 mice at the dose of 100 mg/kg, activity expressed as KE; format: functional, Mus musculus
# P388 [13] = test: In vivo activity against P388 Lymphocytic Leukemia in CD2F1 mice at the dose of 100 mg/kg, activity expressed as body weight difference; format: functional, Mus musculus; in short: as §1
# P388 [14] = test: In vivo activity against P388 Lymphocytic Leukemia in CD2F1 mice at the dose of 25 mg/kg, activity expressed as body weight difference; format: functional, Mus musculus; in short: as §1
# P388 [15] = test: In vivo activity against P388 Lymphocytic Leukemia in CD2F1 mice at the dose of 25 mg/kg, activity expressed as TDS; 6/6; format: functional, Mus musculus; in short: as §1
# P388 [16] = test: In vivo activity against P388 Lymphocytic Leukemia in CD2F1 mice at the dose of 200 mg/kg, activity expressed as TDS; 0/6; format: functional, Mus musculus; in short: as §1
# P388 [17] = test: In vivo activity against P388 Lymphocytic Leukemia in CD2F1 mice at the dose of 25 mg/kg, activity expressed as % T/C; format: functional, Mus musculus; in short: as §1
# [18] = Hydrolysis were done at 25 degree C in 0.05 M phosphate buffer (pH 7.4); format: ADME
# In short: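 Model pyridinium salts were hydrolysed to pyridones at 25 °C in 0.05 M phosphate buffer, pH 7.4. Decay of the pyridinium UV absorption maximum was monitored over time, giving pseudo-first-order k_obs and half-life.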
# [19] = Half life of the compound; format: ADME
# P388 [20] = test: In vivo activity against P388 Lymphocytic Leukemia in CD2F1 mice at the dose of 100 mg/kg, activity expressed as TDS; 4/4; format: functional, Mus musculus; in short: as §1
# P388 [21] = test: In vivo body weight difference was determined in P388 Lymphocytic Leukemia in CD2F1 mice at the dose of 200 mg/kg; format: functional, Mus musculus
# P388 [22] = test: In vivo body weight difference was determined in P388 Lymphocytic Leukemia in CD2F1 mice at the dose of 25 mg/kg; format: functional, Mus musculus
# P388 [23] = test: In vivo activity against P388 Lymphocytic Leukemia in CD2F1 mice at the dose of 200 mg/kg, activity expressed as % T/C; format: functional, Mus musculus; in short: as §1
# P388 [24] = test: In vivo activity against P388 Lymphocytic Leukemia in CD2F1 mice at the dose of 50 mg/kg, activity expressed as TDS; 4/4; format: functional, Mus musculus; in short: as §1
# P388 [25] = test: In vivo body weight difference was determined in P388 Lymphocytic Leukemia in CD2F1 mice at the dose of 50 mg/kg; format: functional, Mus musculus
# P388 [26] = test: In vivo body weight difference was determined in P388 Lymphocytic Leukemia in CD2F1 mice at the dose of 100 mg/kg; format: functional, Mus musculus
# P388 [27] = test: In vivo activity against P388 Lymphocytic Leukemia in CD2F1 mice at the dose of 25 mg/kg, activity expressed as TDS; 4/4; format: functional, Mus musculus; in short: as §1
# P388 [28] = test: In vivo activity against P388 Lymphocytic Leukemia in CD2F1 mice at the dose of 200 mg/kg, activity expressed as TDS; 4/4; format: functional, Mus musculus; in short: as §1
# P388 [29] = test: In vivo activity against P388 Lymphocytic Leukemia in CD2F1 mice at the dose of 6.2 mg/kg, activity expressed as body weight difference; format: functional, Mus musculus; in short: as §1
# P388 [30] = test: In vivo activity against P388 Lymphocytic Leukemia in CD2F1 mice at the dose of 6.2 mg/kg, activity expressed as TDS; 4/4; format: functional, Mus musculus; in short: as §1
# P388 [31] = test: In vivo activity against P388 Lymphocytic Leukemia in CD2F1 mice at the dose of 6.2 mg/kg, activity expressed as % T/C; format: functional, Mus musculus; in short: as §1
# P388 [32] = test: In vivo activity against P388 Lymphocytic Leukemia in CD2F1 mice at the dose of 12.5 mg/kg, activity expressed as TDS; 4/4; format: functional, Mus musculus; in short: as §1
# P388 [33] = test: In vivo activity against P388 Lymphocytic Leukemia in CD2F1 mice at the dose of 50 mg/kg, activity expressed as TDS; 0/4; format: functional, Mus musculus; in short: as §1
smiles,measurement,setting,value
CC(C)NC(=O)OCc1c(COC(=O)NC(C)C)c(-c2cc[n+](C)c(Cl)c2)n2c1CCC2.[I-],KE,P388 [1],-1.44
same,TDS,P388 [2],6
same,KE,P388 [3],-1.56
same,BWD,P388 [4],-0.1 g
same,T/C,P388 [5],103%
same,BWD,P388 [6],-0.5 g
same,KE,P388 [7],-1.56
same,TDS,P388 [8],6
same,T/C,P388 [9],121%
same,T/C,P388 [10],112%
same,TDS,P388 [11],6
same,KE,P388 [12],-1.07
same,BWD,P388 [13],-0.8 g
same,BWD,P388 [14],0.4 g
same,TDS,P388 [15],6
same,TDS,P388 [16],0
same,T/C,P388 [17],103%
CCOC(=O)c1cc[n+](C)c(Br)c1.O=S(=O)([O-])C(F)(F)F,K obs,[18],0.012 h⁻¹
same,half-life,[19],57.7 h
CC(C)NC(=O)OCc1c(COC(=O)NC(C)C)c(-c2cc(Br)c(Cl)[n+](C)c2)n2c1CCC2.[I-],TDS,P388 [20],4
same,BWD,P388 [21],-0.7 g
same,BWD,P388 [22],-0.6 g
same,T/C,P388 [9],122%
same,T/C,P388 [23],105%
same,T/C,P388 [10],118%
same,TDS,P388 [24],4
same,BWD,P388 [25],-0.4 g
same,BWD,P388 [26],-1 g
same,TDS,P388 [27],4
same,TDS,P388 [28],4
same,T/C,P388 [17],124%
CC(C)NC(=O)OCc1c(COC(=O)NC(C)C)c(-c2ccc(Cl)[n+](C)c2)n2c1CCC2.[I-],BWD,P388 [4],0.1 g
same,T/C,P388 [5],102%
same,BWD,P388 [29],-0.4 g
same,TDS,P388 [30],4
same,T/C,P388 [31],98%
same,BWD,P388 [14],-1.1 g
same,TDS,P388 [32],4
same,TDS,P388 [27],4
same,TDS,P388 [33],0
same,T/C,P388 [17],109%
CCOC(=O)c1cc(Cl)[n+](C)c(Cl)c1.CS(=O)(=O)[O-],K obs,[18],6.84 h⁻¹
same,half-life,[19],2.1 h
Cc1cc(Cl)c(Cl)[n+](C)c1.O=S(=O)([O-])C(F)(F)F,K obs,[18],0.055 h⁻¹
same,half-life,[19],12.6 h
